Compounds with a hit are over-represented: about 3.7% of the library has one in this group of screens.
KCNK9 block: KCNK9 potassium channel inhibitors, primary screen, HEK293 cells, thallium flux; FluxOR thallium flux fluorescence; hits give low values; B-score at 10 µM; 310,000 tested, 1.2% active; AID 488922, 2010;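 active means ratio B-score over 3 SD below the library mean, with starting fluorescence within 5 SD of its mean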;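 further: negative B-score means less thallium flux so channel inhibition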
KCNQ1 block: inhibitors of human KCNQ1 channel, primary screen, cell-based, thallium flux, high-throughput. Potassium voltage-gated channel subfamily KQT member 1 (Homo sapiens), P51787. CHO-K1 KCNQ1, FluxOR thallium flux fluorescence; hits give high values. B-score at 10 µM. 310,000 tested, 1.3% active. AID 2642, 2010;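 active means compounds whose thallium flux B-score, printed positive for inhibition, exceeds three library SD while starting fluorescence stays within three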;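 further: channel opened by potassium depolarization with thallium stimulus after 20 min compound exposure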
Kir21 inh: inhibitors of mouse Kir2.1 inward-rectifier potassium channel. B-score at 10 µM. AID 1672, 2009. 310,000 tested, 0.85% active. HEK293-Kir2.1, FluxOR thallium flux fluorescence; hits give low values. Inward rectifier potassium channel 2 (Mus musculus), P35561;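 active means fluorescence ratio B-score at or below minus 3 SD of library scores, with starting-brightness B-score within 2 SD, cut at about -4.2 in these data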;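 further: channel flux triggered by added potassium and thallium sulfate stimulus; B-score of peak minus minimum fluorescence over baseline after thallium stimulus; more negative B-score means stronger Kir2.1 block with less thallium influx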
Target sequence (P35561 whole entry, looked up): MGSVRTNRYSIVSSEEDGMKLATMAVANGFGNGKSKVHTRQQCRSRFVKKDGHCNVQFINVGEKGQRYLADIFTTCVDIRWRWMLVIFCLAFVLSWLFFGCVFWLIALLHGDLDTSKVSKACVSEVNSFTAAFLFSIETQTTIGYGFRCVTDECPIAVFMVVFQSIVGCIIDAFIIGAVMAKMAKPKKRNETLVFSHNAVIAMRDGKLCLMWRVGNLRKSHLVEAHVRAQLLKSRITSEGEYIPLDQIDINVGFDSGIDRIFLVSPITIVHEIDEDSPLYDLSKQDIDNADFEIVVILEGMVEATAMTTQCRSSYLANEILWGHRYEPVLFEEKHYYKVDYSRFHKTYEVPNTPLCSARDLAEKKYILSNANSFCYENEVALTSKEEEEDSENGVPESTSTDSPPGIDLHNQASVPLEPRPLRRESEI
hERG rescue: hERG rescue from dofetilide block, primary screen, cell-based, CHO-hERG, FluxOR thallium flux, dofetilide IC70; Voltage-gated inwardly rectifying potassium channel KCNH2 (Homo sapiens), Q12809; activation (rescue from dofetilide block), less the hit threshold, % at 10 µM; 310,000 tested, 0.51% active; dofetilide IC70 present; AID 1511, 2009;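 active means activation above the mean of controls blocked by dofetilide plus 5 SD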;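 further: thallium influx through hERG after potassium depolarization seen as dye fluorescence rise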
KCNQ1 pot: potentiators or activators of KCNQ1 channel, primary screen, cell-based, thallium flux, high-throughput. Potassium voltage-gated channel subfamily KQT member 1 (Homo sapiens), P51787. CHO-K1 KCNQ1, thallium flux FluxOR fluorescence; hits give high values. B-score at 10 µM. 310,000 tested, 0.35% active. AID 2648, 2010;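 active means fluorescence ratio B-score, a plate-corrected score, at least three library SD, with initial intensity B-score within 5 SD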
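Assay system: CHO-K1 cells stably expressing KCNQ1; Medium: assay buffer with matched DMSO; Also added: K+/Tl+ depolarizing stimulus; Dosing: single dose; Timing: dye 90 min, compound 20 min, room temperature; Measured by: kinetic FluxOR thallium fluorescence, 10-s 1-Hz baseline, 110-s post-stimulus read; Read-out: peak-minus-minimum fluorescence over initial fluorescence, negative-control normalized, B-scored.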
KCNK3 block: human KCNK3 channel inhibitors, primary screen, CHO cells, FluxOR thallium flux, B-score; 340,000 tested, 0.84% active; FluxOR fluorescence; hits give low values; B-score at 10 µM; AID 602410, 2012; Potassium channel subfamily K member 3 (Homo sapiens), O14649;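 active means B-score under library mean minus 4 SD, starting fluorescence ratio at most library mean plus 5 SD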;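 further: more negative B-score means stronger inhibition of thallium flux through KCNK3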
The depositor's hits bear a star; i = inactive; . = no result given.

SMILES	KCNK9 block	KCNQ1 block	Kir21 inh	hERG rescue	KCNQ1 pot	KCNK3 block
COc1ccc(NC(=O)CSc2nc(SC)ns2)cc1	i	i	-1.3	-8	i	i
Cc1ccc(Sc2ccc(N)cn2)cc1	i	i	1.5	-15	i	i
CC1CCCC(C)N1C(=O)COC(=O)CSc1ccc(C(N)=O)cc1[N+](=O)[O-] (stereo unspecified)	i	i	0.05	-11	i	i
CC(CCc1ccccc1)NC(=O)CSc1ccccn1 (stereo unspecified)	i	i	-3.1	-8	i	i
COc1ccccc1NS(=O)(=O)c1cccc(C(=O)N2CCN(C(=O)c3ccco3)CC2)c1	.	.	.	.	.	i
CCOC(=O)C1CCCN(C(=O)c2ccc(Cn3c(=S)[nH]c4cc(C(=O)OC)ccc4c3=O)cc2)C1 (stereo unspecified)	i	i	2.1	6.6*	i	i
O=C(NC(=S)N1CCN(c2ccc(F)cc2)CC1)c1cccs1	i	i	0.55	15*	13*	i
c1ccc(COc2ccc(OCCCCN3CCCCC3)cc2)cc1	i	i	-4.7*	-14	i	i
CCOC(=O)C1CCCN(C(=O)c2cccc(S(=O)(=O)N(C)c3ccc(C)cc3)c2)C1 (stereo unspecified)	.	.	.	.	.	i
Clc1ccc(N2N=C(c3cccs3)CC2c2ccco2)cc1 (stereo unspecified)	i	8*	0.27	-10	i	i
CN(CC(=O)Nc1c(Cl)cccc1Cl)C(=O)c1ccc2ccccc2n1	.	.	.	.	.	i
CC(C)NC(=O)Nc1ccc2c(c1)C(=O)N([C@H](C)CO)C[C@H](C)[C@@H](CN(C)S(=O)(=O)c1cn(C)cn1)O2	.	.	.	.	.	i
CC1CCCCC1NC(=O)CCn1ccc2cc(S(=O)(=O)N3CCCC3)ccc21 (stereo unspecified)	i	i	0.49	-11	i	i
CCOC1(c2ccccc2)OC(=O)c2ccccc21 (stereo unspecified)	i	i	-1.3	-3	i	i
CCCCCNC(=O)c1ccc2c(=O)[nH]c3c(C(=O)NCC4CCCO4)sc(=S)n3c2c1 (stereo unspecified)	i	i	1.1	-20	i	i
C/C(N)=C(/C#N)C(=O)COC(=O)C1CCC(C(C)(C)C)CC1 (stereo unspecified)	i	i	-11*	0	i	i
CCN(CC)CCOC(=O)C(Cc1ccco1)Cc1cccc2ccccc12 (stereo unspecified)	i	i	-7.5*	-8	i	i
O=C(NCc1ccccn1)c1ccc(NS(=O)(=O)c2ccccc2)cc1	i	i	0.61	-9	i	i
OCCN1CCN(CC/C=C2/c3ccccc3Sc3ccc(C(F)(F)F)cc32)CC1	i	i	-5.4*	-19	i	i
CCOC(=O)CN1C(=O)N[C@@H](c2cccc(F)c2)C(C(=O)OC)=C1C	i	i	-6.1*	-7	i	i
CC(C)Cn1c(N)c(/C=N/NC(=O)c2ccc(Cl)cc2)c(=O)n(C)c1=O	i	i	0.47	-10	i	i
CCS(=O)(=O)C1=NN2C(=N)/C(=C\c3ccc(OS(=O)(=O)c4ccccc4)c(OC)c3)C(=O)N=C2S1	i	i	0.88	-30	i	.
Oc1cccc(Nc2nc(NCC3CCCO3)c3ccccc3n2)c1 (stereo unspecified)	i	9*	-8.1*	-38	i	i
FC(F)(F)c1ccc(N2CCOCC2)c(Nc2nc3ccccc3n3cnnc23)c1	-7.2*	i	0.63	-4	i	i
Cc1nn(C(=O)CNC(=O)c2ccccc2)c(C)c1C	i	i	-0.54	8.0*	i	i
SMILES	KCNK9 block	KCNQ1 block	Kir21 inh	hERG rescue	KCNQ1 pot	KCNK3 block
COc1ccc(S(=O)(=O)N2CCCCC2)cc1NC(=O)c1ccco1	i	i	-0.91	-7	i	i
Cc1cccc(C(=O)Nc2ccc(C(=O)N3CCCCC3C)cc2)c1 (stereo unspecified)	-7.6*	i	0.54	-9	i	i
CN(CCC1CCCCO1)C(=O)c1cc(COc2ccc(F)cc2F)on1 (stereo unspecified)	i	i	-0.39	-11	i	i
O=C(NCCCN1CCOCC1)c1cc2c([nH]c3ccccc32)c(-c2cccc(Br)c2)n1	i	8*	-0.14	-30	i	i
Cc1ccc(OCCNCc2ccccc2)c(C)c1	i	i	-4.6*	-7	i	i
Cc1cccc(C(=O)Nc2nsc(N)n2)c1	i	i	0.18	-10	i	i
Cc1noc(C)c1CSc1nc2sc(C)c(C)c2c(=O)n1-c1ccccc1	i	i	0.59	-6	i	i
CC(=O)c1ccc(NC(=S)N2CCCC(C(F)(F)F)C2)cc1 (stereo unspecified)	i	i	-0.79	-10	i	i
CC1(C)Cc2c(c(N3CCOCC3)nc3snc(N)c23)CO1	-7*	i	-1.1	-20	i	i
CSCCOC(=O)C1=C(C)NC(=O)CC1c1ccccc1Cl (stereo unspecified)	i	i	-5.5*	-6	i	i
CC(c1ccccc1C(O)(c1ccccc1)c1ccccc1)N(C)C (stereo unspecified)	i	i	-6.2*	-2	14*	i
CN(C)CCCN(C(=O)c1ccc([N+](=O)[O-])o1)c1nc2cc3c(cc2s1)OCO3	i	i	0.57	-6	i	i
COc1ccc(C(C(=O)NC2CCCCC2)N(Cc2ccco2)C(=O)c2snc(C(N)=O)c2N)cc1 (stereo unspecified)	i	9*	0.54	-12	i	i
CN1OC[C@@H]2CN(Cc3cc(Cl)cc(Cl)c3)[C@H](c3cccc(Br)c3)C[C@@H]21	.	.	.	.	.	i
CCCCCCCCNC(C)C(O)c1ccc(SC(C)C)cc1 (stereo unspecified)	i	6*	-2.9	-25	i	i
Cc1ccc(C)n1-c1ccc(C(=O)N2CCC(C(N)=O)CC2)cc1	i	i	-0.03	7.2*	i	i
COc1cccc(N(C(=O)Cn2nnc(-c3ccc(C)o3)n2)C(C(=O)NC(C)(C)C)c2cccs2)c1 (stereo unspecified)	i	i	0.66	6.4*	i	i
Cc1ccccc1OCC(=O)NCCC1=CCCCC1	i	i	-5.4*	-6	i	i
CCc1ccc(S(=O)(=O)Nc2cccc(-c3ccc4nnc(C)n4n3)c2)s1	i	i	0.26	-8	i	i
O=C(Nc1cccc([N+](=O)[O-])c1)Nc1cccs1	i	8*	1.2	-32	i	i
COC(=O)c1ccc(N2C(=O)CC(SCC(=O)Nc3ccc(OC)cc3)C2=O)cc1 (stereo unspecified)	i	i	1.6	-10	i	i
